Most compounds without a hit are left out; they make up all but 3.5% or so of the library.
FLuc inhib CS = Photinus pyralis luciferase inhibition counter-screen; P08659; ATPLite firefly luciferase biochemical luminescence, 10 min; 200,000 compounds, 1.5% hits; inhibition, % at 10 µM;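 active means inhibition above about 50% when tested at 10 µM, limit read from the data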
Target sequence (P08659 whole entry, looked up): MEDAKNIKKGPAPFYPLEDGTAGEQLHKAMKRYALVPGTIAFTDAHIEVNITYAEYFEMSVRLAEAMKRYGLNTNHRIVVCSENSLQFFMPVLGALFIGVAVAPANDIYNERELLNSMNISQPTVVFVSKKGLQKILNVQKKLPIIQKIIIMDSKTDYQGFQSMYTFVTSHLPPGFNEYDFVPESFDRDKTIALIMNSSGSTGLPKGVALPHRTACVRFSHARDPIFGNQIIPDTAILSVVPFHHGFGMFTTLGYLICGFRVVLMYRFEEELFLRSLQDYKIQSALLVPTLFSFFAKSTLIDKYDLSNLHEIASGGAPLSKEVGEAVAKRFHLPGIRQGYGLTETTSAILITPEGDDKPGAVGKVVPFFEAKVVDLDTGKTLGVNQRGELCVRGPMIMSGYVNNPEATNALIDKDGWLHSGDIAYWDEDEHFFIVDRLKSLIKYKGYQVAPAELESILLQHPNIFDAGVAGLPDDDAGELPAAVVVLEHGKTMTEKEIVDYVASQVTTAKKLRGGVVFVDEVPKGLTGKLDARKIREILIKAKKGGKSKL
NF-kB expr up = NF-kB expression increase, human neuronal cells; fold change at 12.5 µM; NF-kB reporter expression; hits give high values; 190,000 compounds, 1.6% hits; in the data active means fold change above about 3.3
Pf gamet viab = P. falciparum stage V gametocyte viability inhibition; inhibition, % at 10.9 µM; P. falciparum stage V gametocytes, ATP luminescence, 24 h; 150,000 compounds, 0.065% hits;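 active means inhibition above the mean plus 3 SD of compounds within the control limits, set per campaign, cut at about 38% in these data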;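 further: 0% = DMSO wells and 100% = medium only without gametocytes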
APP 5'UTR act = APP 5'UTR luciferase reporter activation; SH-SY5Y APP 5'UTR luciferase reporter, luminescence; zero percent = DMSO vehicle wells; 190,000 compounds, 1% hits; AID 1276; activation, % at 2 µM;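 active means activation above a set limit, based on mean plus 3 SD of controls, cut at about 140% in these data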
FLuc stim CS = affects firefly luciferase, flagging false hits in luciferase stimulation screens. 200,000 tested, under 10 active. activation factor at 10 µM. P08659. ATPlite luciferase biochemical, luminescence, 10 min; 0 = ATP-free wells, 1 = DMSO control;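 active means luciferase activation factor, scaled between plate controls, of at least 2 with compound at 10 µM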
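System: luciferase plus luciferin reagent, cell-free; medium: PBS as buffer for the ATP substrate; dosing: test compounds dosed from 2 mM stocks in 100% DMSO; timing: 10 min post-reagent at room temperature; measured by: luminescence measurement of luciferase light output; evaluation: luciferase activation, seen as luminescence increase over controls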
STAT1 activator = increases IFN-gamma driven STAT1 reporter signal; NIH 3T3 STAT1-luciferase reporter, luminescence; 100% = IFN-gamma alone, no compound; activation (% of control), % at 5.5 µM; 200,000 compounds, 2.6% hits;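 active means activation above the screen-wide mean activation plus 3 SD, cut at about 130% in these data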;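 further: raw ratio to IFN-gamma control signal so 100% means no change and 0% no light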
STAT1 activ conf = confirmation of STAT1 signaling activators; shares compounds with STAT1 activator; NIH 3T3 STAT1-luciferase reporter, IFN-gamma potentiation, luminescence; 100% = IFN-gamma EC80 alone, no compound; activation (% of control), % at 5.7 µM; 1,200 compounds, 97% hits;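 active means activation above a set limit carried over from the earlier primary STAT1 screen, cut at about 140% in these data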;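 further: simple ratio to median IFN-gamma plus DMSO wells so 0% means no light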
NFkB act STAT1ct = counter-screen for STAT1 activators: NF-kappaB activation; shares compounds with STAT1 activator; HEK293T NF-kB luciferase reporter, TNF-alpha stimulated, luminescence; 100% = TNF-alpha with vehicle only; activation (% of control), % at 5.7 µM; 1,200 compounds, 43% hits;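 active means activation above the mean of solvent-only control wells plus 3 SD, set per campaign, cut at about 130% in these data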;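 further: TNF-alpha given at a submaximal dose yielding about 80% of full reporter signal; values are well signal over median control so 100% means no change and 0% no light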
STAT3 act STAT1c = human STAT3 activation in STAT1 activator counter-screen. shares compounds with STAT1 activator. U3A cells STAT3-luciferase reporter, IL-6, luminescence; cells lack STAT1; 100 = IL-6 alone, no compound effect. activation (% of control), % at 5.7 µM. 1,200 compounds, 46% hits;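 active means activation above the solvent-only control well mean plus 3 SD, set per plate batch, cut at about 110% in these data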;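 further: 0% = no luminescence and 100% = median IL-6 plus DMSO wells; higher means more STAT3 reporter activation so hits are non-selective activators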
* = called active by the depositor; . = no result shown.

SMILES | FLuc inhib CS | NF-kB expr up | Pf gamet viab | APP 5'UTR act | FLuc stim CS | STAT1 activator | STAT1 activ conf | NFkB act STAT1ct | STAT3 act STAT1c
CC(C)(C)N=C1NN=C(c2cc3ccccc3o2)CS1 | 39 | 0.46 | . | 131 | 0.6 | 169* | 207* | 129 | 107
COc1ccc2c(=O)c(-c3ccc4c(c3)OCO4)coc2c1 | 66* | 4.3* | . | 192* | 0.3 | 164* | 217* | 97 | 80
Cc1ccccc1Nc1cc(C(=O)NCC2CCCO2)c2ccccc2n1 (configuration not stated) | . | . | -2 | . | . | . | . | . | .
N#C/C(=N\Nc1ccccc1)C(=N)N1CCCCCC1 | . | . | -14 | . | . | . | . | . | .
Cc1cc(C(=O)CN2C(=O)c3ccccc3C2=O)c(C)n1Cc1cccs1 | 62* | 0.94 | . | 94 | 0.4 | 161* | 193* | 107 | 110
Cc1cccn2c(=O)c(/C=N/O)c(N3CCOCC3)nc12 | -4 | 1.2 | 7 | -1 | 1 | 100 | . | . | .
Cc1occc1C(=O)N/N=C/C=C/c1ccccc1[N+](=O)[O-] | 4 | 1.3 | -3 | 8 | 1 | 114 | . | . | .
COc1ccc(-n2ncc3c(NC(C)C)ncnc32)cc1 | 77* | 4* | . | 151* | 0.2 | 151* | 246* | 109 | 96
Oc1[nH]c2ccccc2c1C=Nc1ccc2c(c1)OCO2 | 36 | 4.9* | . | 141* | 0.6 | 192* | 263* | 144* | 103
CCc1nnc(NC(=O)Cn2nnc(-c3ccccc3F)n2)s1 | -6 | 1 | . | 9 | 1.1 | 101 | . | . | .
COc1ccc(Nc2nc(C(=O)N(CCO)Cc3ccccc3)cs2)cc1 | -4 | 0.74 | -35 | -6 | 1 | 91 | . | . | .
Cc1cnc(NC(=O)CSc2ccc(Cl)cc2)s1 | -2 | 1.2 | . | 13 | 1 | 97 | . | . | .
N#C/C(=C\c1ccc(N2CCOCC2)o1)c1ccccc1 | 16 | 1.9 | 6 | 28 | 0.8 | 161* | 235* | 150* | 126*
COc1ccc(C(=O)/C=C/c2ccc(F)cc2)c(OC(=O)c2ccc([N+](=O)[O-])cc2)c1 | -4 | 1.6 | 4 | 8 | 1 | 104 | . | . | .
Cc1cc(OCC(=O)N2CCCC2)ccc1Cl | -3 | 1.7 | . | 4 | 1 | 117 | . | . | .
O=[N+]([O-])c1cccc(-c2cn3ccccc3n2)c1 | 28 | 5.5* | 4 | 118 | 0.7 | 153* | 206* | 141* | 115*
CCCCNc1ncnc2c1cnn2-c1ccc(Cl)cc1 | 17 | 7.2* | . | -33 | 0.8 | 158* | 249* | 140* | 106
CC(=O)c1cccc(Nc2ccc(-c3ccccc3F)nn2)c1 | 29 | 2.1 | -3 | 134 | 0.7 | 152* | 179* | 130 | 103
CC(C)C(=O)N1CCN(c2ccc(NC(=O)c3ccc([N+](=O)[O-])o3)cc2Cl)CC1 | -4 | 0.15 | . | -96 | 1 | 153* | 105 | 105 | 111*
C#CCN1C(=O)S/C(=C/c2cc(C)n(CC)c2C)C1=O | 26 | 1.9 | . | 118 | 0.7 | 199* | 239* | 134* | 102
Cc1ccc(C(=O)CSC2=C(C#N)C(c3ccco3)C3=C(CCCC3=O)N2)cc1 (configuration not stated) | 0 | 1.6 | -9 | -46 | 1 | 103 | . | . | .
Cc1cc(NCCOCCO)n2ncc(-c3ccc(Cl)cc3)c2n1 | 34 | 3.6* | 15 | 152* | 0.7 | 177* | 265* | 135* | 133*
O=c1[nH]c2ccccc2nc1/C=C/c1ccccc1 | 60* | 2.6 | 0 | 105 | 0.4 | 162* | 188* | 128 | 121*
O=C(O)c1cc(N/N=C/C=C/c2ccccc2)ccc1Cl | 10 | 6.1* | 13 | 179* | 0.9 | 158* | 210* | 152* | 127*
COc1ccc(-c2nc3ccccc3s2)cc1NC(C)=O | 19 | 2.4 | -2 | 154* | 0.8 | 173* | 195* | 130 | 119*
SMILES | FLuc inhib CS | NF-kB expr up | Pf gamet viab | APP 5'UTR act | FLuc stim CS | STAT1 activator | STAT1 activ conf | NFkB act STAT1ct | STAT3 act STAT1c
CCN(Cc1cc2cc(C)ccc2[nH]c1=O)C(=O)c1cccc([N+](=O)[O-])c1 | . | . | -10 | . | . | . | . | . | .
Cc1cc(C)cc(NC(=O)c2ccc([N+](=O)[O-])o2)c1 | -6 | 6.1* | 3 | -71 | 1.1 | 162* | 115 | 116 | 108
Clc1ccc(Nc2nc(-c3cccnc3)cs2)cc1 | 8 | 1.9 | . | 47 | 0.9 | 116 | . | . | .
Cn1cc(S(=O)(=O)N2CCN(C(=O)c3ccco3)CC2)c(=O)n(C)c1=O | -5 | 1.4 | . | -1 | 1 | 94 | . | . | .
Cc1cccc2cc(CN(Cc3ccc(F)cc3)C(=O)N3CCOCC3)c(=O)[nH]c12 | -2 | 0.89 | 0 | . | 1 | 94 | . | . | .
Cc1cc(C)n(-c2nc3ccccc3s2)n1 | 18 | 2.1 | -13 | 38 | 0.8 | 122 | . | . | .
COc1ccc(-c2nnc(-c3ccc(N(C)C)cc3)o2)cc1 | 12 | 2.2 | -4 | -7 | 0.9 | 112 | . | . | .
O=C(NCCCN1CCOCC1)c1cc(-c2ccc(O)cc2)on1 | -2 | 1.9 | . | 18 | 1 | 98 | . | . | .
O=C1CC(/C=C/c2ccc(Cl)cc2)=Nc2ccccc2N1 | 48 | 3.6* | -16 | 122 | 0.5 | 177* | 198* | 145* | 120*
O=C(/C=C/Nc1ccccc1O)c1ccco1 | . | . | -22 | . | . | . | . | . | .
COc1ccc2cc(CCNC(=O)CC(C)(C)C)c(=O)[nH]c2c1 | -8 | 1.2 | . | -20 | 1.1 | 101 | . | . | .
CCOc1c2ccccc2nn1CCO | . | . | 20 | . | . | . | . | . | .
O=C(Cc1ccccc1)N/N=C/C=C/c1ccccc1[N+](=O)[O-] | . | . | 4 | . | . | . | . | . | .
COc1ccc2nc(SCC(N)=O)[nH]c2c1 | -3 | 1.1 | 6 | -6 | 1 | 102 | . | . | .
N#CC1=C(SCC(=O)c2ccccc2)NC2=C(C(=O)CCC2)C1c1ccco1 (configuration not stated) | 2 | 2.4 | 0 | -68 | 1 | 156* | 166* | 128 | 106
Cn1c(N/N=C/c2c[nH]c3ccccc23)nc2ccccc21 | 38 | 2.2 | . | 81 | 0.6 | 120 | . | . | .
Cc1oc(-c2ccccc2)cc1C(=O)Nc1ccc2ccccc2c1 | -2 | 1.4 | -5 | 6 | 1 | 100 | . | . | .

Bioassay records as filed in PubChem.
